The target of one assay is T1, NFR5 ectodomain (Lotus japonicus, UniProt Q70KR1).
T1 sequence (Q70KR1 29-242): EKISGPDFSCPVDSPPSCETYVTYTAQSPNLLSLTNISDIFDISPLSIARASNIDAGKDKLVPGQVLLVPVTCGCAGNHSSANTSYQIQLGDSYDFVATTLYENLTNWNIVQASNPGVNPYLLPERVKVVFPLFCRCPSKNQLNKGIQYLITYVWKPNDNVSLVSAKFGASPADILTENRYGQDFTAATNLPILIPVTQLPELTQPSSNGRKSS
The assay is described as follows: BLI binding of NFR5 ectodomain. The note with it: analyte 100 to 1.56 µM. On the technique in general: Biolayer interferometry detects binding as a change in optical thickness at a sensor tip.

The target in assay [1] is T2, engineered LYS11 (ENG-LYS11) (Lotus japonicus, UniProt D3KTZ8).
T2 sequence (D3KTZ8 28-247): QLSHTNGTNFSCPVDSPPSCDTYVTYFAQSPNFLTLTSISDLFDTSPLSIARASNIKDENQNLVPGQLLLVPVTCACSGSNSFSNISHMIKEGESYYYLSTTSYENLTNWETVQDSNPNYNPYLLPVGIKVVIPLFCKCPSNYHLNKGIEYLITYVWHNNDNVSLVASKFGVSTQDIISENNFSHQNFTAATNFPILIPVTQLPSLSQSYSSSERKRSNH
Nature of the assay: BLI binding of engineered LYS11 ectodomain. The note with it: ENG-LYS11, analyte 100 to 1.56 µM.

A further assay concerns the target T3, CERK1 (Arabidopsis thaliana, UniProt A8R7E6).
T3 sequence (A8R7E6 24-232 limits assumed): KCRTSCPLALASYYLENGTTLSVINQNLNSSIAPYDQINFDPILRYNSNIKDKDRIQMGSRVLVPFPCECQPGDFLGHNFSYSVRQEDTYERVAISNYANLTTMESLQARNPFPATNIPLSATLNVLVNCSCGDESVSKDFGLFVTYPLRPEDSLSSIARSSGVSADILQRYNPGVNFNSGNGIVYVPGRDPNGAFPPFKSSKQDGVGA
Nature of the assay: BLI kinetics of CERK1 ectodomain binding to chitin fragment.

For the next assay, the target named is T4, NFP (Medicago truncatula, UniProt Q0GXS4).
T4 sequence (Q0GXS4 28-246): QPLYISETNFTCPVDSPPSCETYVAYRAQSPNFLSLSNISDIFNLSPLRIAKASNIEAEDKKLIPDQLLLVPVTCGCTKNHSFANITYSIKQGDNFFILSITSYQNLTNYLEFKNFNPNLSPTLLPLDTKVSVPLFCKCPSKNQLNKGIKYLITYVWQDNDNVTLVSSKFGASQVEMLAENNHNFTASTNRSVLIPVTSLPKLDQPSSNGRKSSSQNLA
Nature of the assay: MST steady-state binding to fluorescently labeled NFP. The conditions noted are these: ligand 0.6 to 20,000 nM, NFP 12.5 to 50 nM. The procedure, abridged:
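Microscale thermophoresis using NHS blue dye-labelled NFP ectodomain (insect cell-expressed) held at a constant 12.5–50 nM. Ligands were S. meliloti succinoglycan (EPS-I) and maltodextrin, each titrated from 0.6 to 20,000 nM. Steady-state binding signal was recorded.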

The text below walks through data of paper PMC8612216 (Proceedings of the National Academy of Sciences of the …, 2021).

With `N[C@H]1[C@H](O[C@H]2[C@H](O)[C@@H](N)[C@H](O[C@H]3[C@H](O)[C@@H](N)[C@H](O[C@H]4[C@H](O)[C@@H](N)[C@H](O[C@H]5[C@H](O)[C@@H](N)C(O)O[C@@H]5CO)O[C@@H]4CO)O[C@@H]3CO)O[C@@H]2CO)O[C@H](CO)[C@@H](O)[C@@H]1O` (some centres unmarked) [CO5, chitopentaose], the Kd result is “does not bind” at NFR5 ectodomain and “completely lost the ability to bind” in assay [1]. Moreover, at CERK1, the binding kinetics entry was “fast association and dissociation rates”.

Turning to S. meliloti succinoglycan [EPS-I], the “binding to NFP” value on NFP is “unable to bind”. On the same count and under the same terms, then maltodextrin, with “unable to bind”.
